Our source for the inhibition of growth values is ChEMBL document CHEMBL3112444, “Synthesis and anticancer activity of focused compound libraries from the natural product lead, oroidin” (2014).

Assay [1] can be described thus: Cytotoxicity against human U87 cells assessed as growth inhibition at 25 uM after 72 hrs by MTT assay relative to control. The class given is functional, U-87MG ATCC. To be noted: U-87 MG, read-out: GI. The essentials:
(§1)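 Cells in logarithmic growth kept in DMEM with 10% FBS, 10 mM sodium bicarbonate, penicillin 100 IU/mL, glutamine 4 mM, at 37 °C under 5% CO2. Plated in duplicate at 2500–4000 cells/well. Compound (30 mM DMSO stock) added 24 h after plating. MTT read at 540 nm after 72 h exposure.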

Assay [2] can be described thus: Cytotoxicity against mouse SMA cells assessed as growth inhibition at 25 uM after 72 hrs by MTT assay relative to control. The class given is functional. The following applies: read-out: GI. The method, boiled down: as §1
On the technique in general: Formazan colour is commonly taken as a measure of viable cells.

The nature of assay [3]: Cytotoxicity against human MIA cells assessed as growth inhibition at 25 uM after 72 hrs by MTT assay relative to control. The following applies: read-out: GI. It counts as functional. The essentials: as §1
A short description of assay [4]: Cytotoxicity against human SJ-G2 cells assessed as growth inhibition at 25 uM after 72 hrs by MTT assay relative to control. The class given is functional. The following applies: SJ-G2, 72 h, read-out: GI. The method, boiled down: as §1
Assay [5] is described as follows: Cytotoxicity against human BE(2)-C cells assessed as growth inhibition at 25 uM after 72 hrs by MTT assay relative to control. The class given is functional. To be noted: read-out: GI. The method, boiled down:
as §1

In assay [6] the test system is DU-145. The assay can be described thus: Cytotoxicity against human DU145 cells assessed as growth inhibition at 25 uM after 72 hrs by MTT assay relative to control. The class given is functional. The following applies: DU-145, 72 h, read-out: GI. The method, boiled down: as §1
Assay [7] relates to A-431. The assay can be described thus: Cytotoxicity against human A431 cells assessed as growth inhibition at 25 uM after 72 hrs by MTT assay relative to control. The following applies: A-431, 72 h, read-out: GI. The class given is functional. The method, boiled down:
as §1

The nature of assay [8]: Cytotoxicity against human H460 cells assessed as growth inhibition at 25 uM after 72 hrs by MTT assay relative to control. The class given is functional. To be noted: NCI-H460, 72 h, read-out: GI. The method, boiled down: as §1
The subject of assay [9] is A2780. The assay can be described thus: Cytotoxicity against human A2780 cells assessed as growth inhibition at 25 uM after 72 hrs by MTT assay relative to control. The class given is functional. The following applies: A2780, 72 h, read-out: GI. The method, boiled down: as §1
Assay [10] deals with MCF7. The assay can be described thus: Cytotoxicity against human MCF7 cells assessed as growth inhibition at 25 uM after 72 hrs by MTT assay relative to control. It counts as functional. To be noted: MCF7, 72 h, read-out: GI. The method, boiled down: as §1
The test system of assay [11] is SW480. The assay can be described thus: Cytotoxicity against human SW480 cells assessed as growth inhibition at 25 uM after 72 hrs by MTT assay relative to control. It counts as functional. To be noted: SW480, 72 h, read-out: GI. The essentials: as §1
The test system of assay [12] is HT-29. The assay can be described thus: Cytotoxicity against human HT-29 cells assessed as growth inhibition at 25 uM after 72 hrs by MTT assay relative to control. The class given is functional. To be noted: HT-29, 72 h, read-out: GI. The essentials: as §1

Bounds are passed on as bounds.

`COc1ccc(CNC(=O)c2ccc[nH]2)cc1`: the inhibition of growth at 25 µM is below 0% in [1]; below 0% in assay [2]; 6% in assay [3]; below 0% in assay [4]; below 0% in assay [5]; 8% in [6]. Besides, the inhibition of growth at 25 µM in [7] is below 0%; in [8] it was 2%; in assay [9], 6%; in assay [10], 5%; in [11], 10%; in assay [12], 3%.
As for `O=C(NCCc1ccc2ccccc2c1)c1cc(Br)c(Br)[nH]1`, the inhibition of growth at 25 µM was below 0% in assay [1]; 17% in assay [2]; 21% in [3]; 10% in assay [4]; below 0% in assay [5]; 14% in [6]. The inhibition of growth at 25 µM in assay [7] is 15%; in [8], 12%; in assay [9], 52%; in [10] it was 53%; in assay [11], below 0%; in assay [12] it was 28%.
Consider `O=C(NCC(c1ccccc1)c1ccccc1)c1ccc[nH]1`, for which the inhibition of growth at 25 µM in [1] is 14%; in assay [2], 15%; in [3], 32%; in [4], 53%; in [5], below 0%; in assay [6] it was 8%. The inhibition of growth at 25 µM in assay [7] is 30%; in [8], 11%; in assay [9], 27%; in [10] it was 52%; in assay [11], below 0%; in assay [12], 29%.
Regarding `O=C(NCCCn1cccn1)c1ccc[nH]1`, the inhibition of growth at 25 µM in assay [1] is 9%; in assay [2] it was 8%; in assay [3], 19%; in assay [4], below 0%; in assay [5], 1%; in assay [6], 7%. Besides, the inhibition of growth at 25 µM in assay [7] was found to be 1%; in assay [8], 14%; in assay [9], 10%; in assay [10], 7%; in [11], 9%; in assay [12] it was 4%.
On to `O=C(NCCCn1cccn1)c1cc(Br)c(Br)[nH]1`, for which the inhibition of growth at 25 µM in assay [1] was below 0%; in [2], 6%; in [3], 3%; in assay [4], below 0%; in assay [5] it was 6%; in assay [6], 5%. For the same molecule, the inhibition of growth at 25 µM in assay [7] is 3%; in assay [8] it was 14%; in [9], 15%; in assay [10] it was 12%; in assay [11], below 0%; in [12], 4%.
For the molecule `Cc1nccn1CCCNC(=O)c1ccc[nH]1`, the inhibition of growth at 25 µM was 3% in assay [1]; below 0% in assay [2]; 4% in [3]; below 0% in assay [4]; below 0% in [5]; 5% in assay [6]. For the same molecule, the inhibition of growth at 25 µM in assay [7] was below 0%; in assay [8] it was 3%; in [9] it was 1%; in assay [10] it was 8%; in assay [11], 7%; in assay [12], 5%.
Turning to `Cc1nccn1CCCNC(=O)c1cc(Br)c(Br)[nH]1`, the inhibition of growth at 25 µM in assay [1] was below 0%; in assay [2], 11%; in assay [3], 15%; in assay [4] it was 10%; in assay [5], 20%; in assay [6] it was 28%. Besides, the inhibition of growth at 25 µM in assay [7] came to 11%; in [8], 22%; in assay [9] it was 21%; in assay [10] it was 36%; in [11] it was 26%; in [12], 10%.
In the case of `O=C(NCCc1c[nH]cn1)c1ccc[nH]1`, the inhibition of growth at 25 µM is 6% in [1]; 0% in assay [2]; 7% in assay [3]; below 0% in [4]; below 0% in [5]; 5% in assay [6]. Also, the inhibition of growth at 25 µM amounted to 3% in [7]; 0% in assay [8]; 11% in assay [9]; 1% in [10]; 1% in [11]; 11% in [12].
For `O=C(NCCc1c[nH]cn1)c1cc(Br)c(Br)[nH]1`, the inhibition of growth at 25 µM in [1] was 5%; in [2] it was 18%; in assay [3], 20%; in assay [4], 11%; in assay [5] it was 13%; in assay [6], below 0%. The inhibition of growth at 25 µM in assay [7] came out at 2%; in assay [8], 35%; in assay [9], 37%; in assay [10] it was 23%; in assay [11] it was 12%; in assay [12] it was 11%.
As to `COc1ccc(CNC(=O)c2cc(Br)c(Br)[nH]2)cc1`, the inhibition of growth at 25 µM in assay [1] is below 0%; in assay [2], 23%; in assay [3] it was 14%; in assay [4], 4%; in assay [5], below 0%; in [6] it was below 0%. The inhibition of growth at 25 µM in assay [7] was 12%; in [8], 13%; in assay [9], 48%; in assay [10], 30%; in assay [11], below 0%; in assay [12], 14%.
Turning to `O=C(NCCc1ccc(O)cc1)c1ccc[nH]1`, the inhibition of growth at 25 µM in [1] was 2%; in assay [2] it was below 1%; in [3], 6%; in [4], 11%; in [5] it was below 0%; in assay [6], below 0%. Moreover, the inhibition of growth at 25 µM in assay [7] is below 0%; in assay [8], 2%; in assay [9] it was 18%; in assay [10] it was 8%; in [11], 5%; in assay [12], 3%.
For `CCc1ccc(CCNC(=O)c2ccc[nH]2)cc1`, the inhibition of growth at 25 µM was 0% in assay [1]; 8% in assay [2]; 12% in [3]; below 0% in [4]; below 0% in assay [5]; 1% in assay [6]. The inhibition of growth at 25 µM in assay [7] was 0%; in assay [8], 3%; in assay [9], below 0%; in [10], 19%; in assay [11], below 0%; in [12], 22%.
In the case of `CCc1ccc(CCNC(=O)c2cc(Br)c(Br)[nH]2)cc1`, the inhibition of growth at 25 µM came to 6% in assay [1]; 79% in assay [2]; 31% in assay [3]; 22% in [4]; 20% in assay [5]; 7% in assay [6]. Besides, the inhibition of growth at 25 µM was found to be 22% in [7]; 23% in assay [8]; 67% in assay [9]; 88% in [10]; 5% in [11]; 81% in assay [12].
Consider `O=C(NCCc1ccc2ccccc2c1)c1ccc[nH]1`, for which the inhibition of growth at 25 µM in [1] is below 1%; in [2] it was 16%; in [3], 20%; in assay [4], 8%; in assay [5] it was below 0%; in assay [6], 20%. Further, the inhibition of growth at 25 µM in [7] was found to be 8%; in assay [8], 23%; in assay [9] it was 13%; in [10] it was 23%; in assay [11], 3%; in assay [12] it was 19%.
